These results are taken from ChEMBL document CHEMBL3102702, “Protein kinase and HDAC inhibitors from the endophytic fungus Epicoccum nigrum” (J Nat Prod, 2014).

A short description of assay [1]: Antiproliferative activity against human U937 cells assessed as growth inhibition at 25 uM after 72 hrs. Particulars: U-937, 72 h, read-out: GI. It counts as functional. An outline of the steps:
(§1)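 RAJI and U-937 cells from ATCC, grown in RPMI 1640 with 10% heat-inactivated fetal calf serum and 1% antibiotic–antimycotic at 37 °C, humid 5% CO2. Treated 72 h; DMSO-treated cells as negative control; proliferation measured by a previously described method.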

Assay [2] has as its target Histone deacetylase 2 (Homo sapiens, UniProt Q92769). The assay can be described thus: Inhibition of recombinant HDAC2 (unknown origin) using Fluor-de-Lys-SIRT1 as substrate by fluorescence assay.
Assay [3] deals with T1, Serine/threonine-protein kinase Nek2 (Homo sapiens, UniProt P51955).
T1 sequence (P51955 whole entry): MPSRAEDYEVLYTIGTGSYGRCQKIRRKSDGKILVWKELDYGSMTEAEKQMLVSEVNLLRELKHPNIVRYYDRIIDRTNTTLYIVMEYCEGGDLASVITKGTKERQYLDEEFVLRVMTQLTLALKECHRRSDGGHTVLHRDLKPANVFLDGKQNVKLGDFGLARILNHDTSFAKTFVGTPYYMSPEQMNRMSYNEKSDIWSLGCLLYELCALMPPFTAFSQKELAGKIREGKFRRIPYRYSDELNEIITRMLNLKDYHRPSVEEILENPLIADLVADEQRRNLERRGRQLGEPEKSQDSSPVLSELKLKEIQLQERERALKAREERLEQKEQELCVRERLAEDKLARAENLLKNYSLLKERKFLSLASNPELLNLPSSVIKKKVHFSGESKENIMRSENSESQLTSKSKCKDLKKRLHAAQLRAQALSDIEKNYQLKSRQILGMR
The assay can be described thus: Inhibition of NEK2 (unknown origin).

Assay [4] has as its target Proto-oncogene tyrosine-protein kinase Src (Homo sapiens, UniProt P12931). Nature of the assay: Inhibition of SRC (unknown origin).
The subject of assay [5] is Raji. The assay can be described thus: Antiproliferative activity against human Raji cells assessed as growth inhibition at 25 uM after 72 hrs. The settings on record: read-out: GI. In kind it is functional. In short, it runs like this:
as §1

Assay [6] can be described thus: Antiproliferative activity against human U937 cells assessed as growth inhibition at 5 uM after 72 hrs. It counts as functional. Particulars: U-937, 72 h, read-out: GI. In short, it runs like this:
as §1

Assay [7] relates to Raji. Nature of the assay: Antiproliferative activity against human Raji cells assessed as growth inhibition at 5 uM after 72 hrs. It counts as functional. The settings on record: read-out: GI. In short, it runs like this: as §1

Each structure is given as a SMILES string.

Histone deacetylase 2, sequence (Q92769 whole entry): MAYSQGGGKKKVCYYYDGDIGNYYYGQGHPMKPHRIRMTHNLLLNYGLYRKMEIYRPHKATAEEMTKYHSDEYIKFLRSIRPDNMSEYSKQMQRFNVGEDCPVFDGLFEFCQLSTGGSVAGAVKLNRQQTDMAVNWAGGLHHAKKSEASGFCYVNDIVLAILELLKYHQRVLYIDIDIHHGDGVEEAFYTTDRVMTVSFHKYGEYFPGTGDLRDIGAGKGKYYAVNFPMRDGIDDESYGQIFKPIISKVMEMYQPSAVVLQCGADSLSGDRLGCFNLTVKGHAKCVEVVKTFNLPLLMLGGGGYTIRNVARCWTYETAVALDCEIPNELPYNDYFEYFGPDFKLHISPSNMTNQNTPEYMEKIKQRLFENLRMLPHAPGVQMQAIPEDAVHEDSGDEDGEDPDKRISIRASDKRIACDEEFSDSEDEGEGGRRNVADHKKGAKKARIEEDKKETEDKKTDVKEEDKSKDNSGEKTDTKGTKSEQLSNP
Proto-oncogene tyrosine-protein kinase Src, sequence (P12931 2-536 limits assumed): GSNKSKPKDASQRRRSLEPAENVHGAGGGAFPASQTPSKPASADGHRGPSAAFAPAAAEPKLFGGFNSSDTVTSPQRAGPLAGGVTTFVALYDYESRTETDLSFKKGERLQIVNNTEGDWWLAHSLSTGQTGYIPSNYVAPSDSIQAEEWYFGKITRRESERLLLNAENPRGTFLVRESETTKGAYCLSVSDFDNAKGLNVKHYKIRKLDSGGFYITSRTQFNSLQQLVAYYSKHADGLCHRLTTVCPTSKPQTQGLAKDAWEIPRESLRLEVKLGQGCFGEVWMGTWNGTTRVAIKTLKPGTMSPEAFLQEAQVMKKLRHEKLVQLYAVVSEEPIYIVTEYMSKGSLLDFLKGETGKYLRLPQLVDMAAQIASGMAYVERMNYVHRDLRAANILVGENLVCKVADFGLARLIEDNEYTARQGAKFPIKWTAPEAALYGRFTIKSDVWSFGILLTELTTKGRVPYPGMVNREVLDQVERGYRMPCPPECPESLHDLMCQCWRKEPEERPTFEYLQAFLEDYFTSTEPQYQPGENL

By IC50 is commonly meant the concentration needed to halve the response being measured. For the compound `Cc1c(O)c(O)c(O)c(C=O)c1-c1cc2c(C=O)c(C)c(O)c(O)c2o1`, the inhibition of growth at 25 µM in assay [1] amounted to 30%; in assay [5], 55%. The results for the IC50 in assay [2], in assay [3] and in assay [4] were 9100 nM, 3780 nM and 490 nM, respectively.

Turning to `Cc1c(O)c(O)c2c(c1C=O)[C@@H]1O[C@H](O2)c2c(C)c(O)c(O)c(O)c2C1=O` (racemic), the IC50 was determined as 10000 nM in assay [2], 1830 nM in assay [3] and 370 nM in assay [4]. In addition, the inhibition of growth at 5 µM in assay [6] is 32%; in assay [7], 50%.
